Test results reported in ChEMBL document CHEMBL2311339, “Identification of GZD824 as an orally bioavailable inhibitor that targets phosphorylated and nonphosphorylated breakpoint cluster region-Abelson (Bcr-Abl) kinase and overcomes clinically acquired mutation-induced resistance against imatinib” (J Med Chem, 2013).
pIC50, pKd: −log10 of the molar value. The source made the active and inactive calls. No cut-off for these calls is given here.

What was measured:
BaF3 [1] = test: Antitumor activity against mouse BA/F3 cells expressing BCR-ABL E255K mutant allografted in po dosed SCID mouse assessed as reduction of hepatosplenomegaly administered qd for 14 days; format: functional, organism-based
BaF3 [2] = test: Antitumor activity against mouse BA/F3 cells expressing wild type BCR-ABL allografted in SCID mouse assessed as induction of tumor regression at 5 mg/kg/day, po qd for 14 days; format: functional, organism-based
Method in brief: (§1)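 Ba/F3 cells stably expressing Bcr-Abl (wild type or mutant) were grown in RPMI 1640 with 10% FBS and no IL-3, then suspended in saline (2.5 × 10^7 cells/mL) and given as 0.2 mL s.c. in the right flank. Groups were randomised at 100−200 mm3. Once-daily oral gavage for 14 days in DMSO/Cremophor/ethanol/saline vehicle; reference imatinib 50 or 100 mg/kg/day. Volume L × W²/2 every 2 days; n = 10; t test versus vehicle.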

BaF3 [3] = test: Antitumor activity against mouse BA/F3 cells expressing wild type BCR-ABL allografted in SCID mouse assessed as inhibition of tumor growth at 1 mg/kg/day, po qd for 14 days; format: functional, organism-based; method in brief: as §1
Mus musculus = test: Toxicity in human K562 cells xenografted mouse assessed as body weight loss relative to vehicle-treated control; format: organism-based; conditions: in vivo
Method in brief: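 K562 cells (2.5 × 10^7 cells/mL in normal saline, 0.2 mL) were injected subcutaneously into the right flank. Mice were randomized once mean tumor volume reached 100−200 mm3, n = 10 per group. Dosing was by oral gavage once daily for 14 days in 1% DMSO/22.5% Cremophor/7.5% ethanol/69% saline. Tumor volume (L × W²/2) and body weight were measured every 2 days; unpaired t test versus vehicle.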

K562 = test: Antitumor activity against human K562 cells xenografted in mouse assessed as reduction in tumor size at 2 to 10 mg/kg, po qd for 2 days; format: functional, organism-based
[4] = Plasma concentration in rat after 12 hrs; format: ADME
Method in brief: (§2)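 Bismesylate salt given to rats as a single iv dose of 5 mg/kg or a single oral dose of 25 mg/kg. Plasma drug levels were followed over time to derive the PK parameters. The 12 h and 24 h plasma levels come from the oral 25 mg/kg dose.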

[5] = Tmax in rat at 25 mg/kg, po; format: ADME, organism-based; parameters: dose 25 mg/kg, route oral; conditions: in vivo; method in brief: as §2
[6] = Clearance in rat at 5 mg/kg, iv; format: ADME, organism-based; parameters: dose 5 mg/kg, route intravenous; conditions: in vivo; method in brief: as §2
[7] = Mean residence time in rat at 5 mg/kg, iv; format: ADME, organism-based; parameters: dose 5 mg/kg, route intravenous; conditions: in vivo; method in brief: as §2
[8] = AUC (0 to t) in rat at 5 mg/kg, iv; format: ADME, organism-based; parameters: dose 5 mg/kg, route intravenous; conditions: plasma; method in brief: as §2
[9] = Apparent permeability from apical to basolateral side in human Caco2 cells by LC-MS/MS analysis; format: ADME, cell-based; conditions: Caco-2
Cytochrome P450 2C9 = Cytochrome P450 2C9 (Homo sapiens, UniProt P11712); test: Inhibition of human recombinant CYP2C9 after 30 mins; format: ADME
Cytochrome P450 2C19 = Cytochrome P450 2C19 (Homo sapiens, UniProt P33261); test: Inhibition of human recombinant CYP2C19 after 30 mins; format: ADME
Cytochrome P450 2E1 = Cytochrome P450 2E1 (Homo sapiens, UniProt P05181); test: Inhibition of human recombinant CYP2E1 at 30 uM after 30 mins; format: ADME; conditions: recombinant enzyme, 0.5 h
Cytochrome P450 2D6 = Cytochrome P450 2D6 (Homo sapiens, UniProt P10635); test: Inhibition of human recombinant CYP2D6 at 30 uM after 30 mins; format: ADME; conditions: recombinant enzyme, 0.5 h
MOLT-4 = test: Cytotoxicity against human MOLT4 cells […] assessed as growth inhibition after 72 hrs by CCK-8 assay; format: functional, cell-based; conditions: MOLT-4, 72 h
Method in brief: (§3)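 Log-phase human leukemia cells were seeded at about 3000 cells/well and treated 24 h later for 72 h. CCK-8 was then incubated with the cells for 3 h and read as OD450 − OD650. Viability was normalized to vehicle wells and cell-free blanks, and IC50 taken as the mean of three experiments.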

[10] = Cytotoxicity against human SUP-B15 cells expressing BCR-ABL assessed as growth inhibition after 72 hrs by CCK-8 assay; format: functional, cell-based; conditions: SUP-B15, 72 h; method in brief: as §3
[11] = Cytotoxicity against mouse BA/F3 cells expressing BCR-ABL E355G mutant assessed as growth inhibition after 72 hrs by CCK-8 assay; conditions: BaF3, 72 h
[12] = Cytotoxicity against mouse BA/F3 cells expressing BCR-ABL F317V mutant assessed as growth inhibition after 72 hrs by CCK-8 assay; conditions: BaF3, 72 h
[13] = Cytotoxicity against mouse BA/F3 cells expressing BCR-ABL Y253F mutant assessed as growth inhibition after 72 hrs by CCK-8 assay; conditions: BaF3, 72 h
[14] = target: Angiopoietin-1 receptor (Homo sapiens) (UniProt Q02763); test: Binding affinity to TIE2 (unknown origin) at 10 nM after 2 hrs by FRET assay
[15] = target: Proto-oncogene tyrosine-protein kinase receptor Ret (Homo sapiens) (UniProt P07949); test: Binding affinity to RET (unknown origin) at 10 nM after 2 hrs by FRET assay
[16] = target: Mast/stem cell growth factor receptor Kit (Homo sapiens) (UniProt P10721); test: Binding affinity to KIT (unknown origin) at 10 nM after 2 hrs by FRET assay
[17] = target: Serine/threonine-protein kinase B-raf (Homo sapiens) (UniProt P15056); test: Binding affinity to BRAF (unknown origin) at 10 nM after 2 hrs by FRET assay
[18] = target: Epithelial discoidin domain-containing receptor 1 (Homo sapiens) (UniProt Q08345); test: Binding affinity to DDR1 (unknown origin) at 10 nM after 2 hrs by FRET assay
[19] = target: Fibroblast growth factor receptor (Homo sapiens) (UniProt P22607+P11362+P22455+P21802); test: Binding affinity to FGFR (unknown origin) at 10 nM after 2 hrs by FRET assay; format: protein assay
[20] = target: T1, Tyrosine-protein kinase ABL1 (Homo sapiens, UniProt P00519, M351T); test: Binding affinity to phosphorylated ABL1 M351T mutant (unknown origin) after 1 hr
[21] = target: T2, Tyrosine-protein kinase ABL1 (Homo sapiens, UniProt P00519, H396P); test: Binding affinity to non phosphorylated ABL1 H396P mutant (unknown origin) after 1 hr
[22] = target: Tyrosine-protein kinase ABL1 (Homo sapiens, UniProt P00519, T315I); test: Binding affinity to non phosphorylated ABL1 T315I mutant (unknown origin) after 1 hr
[23] = target: Tyrosine-protein kinase ABL1 (Homo sapiens, UniProt P00519); test: Binding affinity to phosphorylated wild type ABL1 (unknown origin) after 1 hr
[24] = target: T1, Tyrosine-protein kinase ABL1; test: Inhibition of human recombinant ABL1 M351T mutant expressed in insect cells after 30 mins by FRET assay; format: cell-based
[25] = target: T2, Tyrosine-protein kinase ABL1; format: cell-based
[26] = Half life in rat liver microsomes at 1 uM; format: ADME, Microsome
[27] = Intrinsic clearance in rat liver microsomes at 1 uM; format: ADME, Microsome; conditions: read-out: CLH
cells [28] = conditions: Mus musculus, BaF3, 72 h
cells [29] = conditions: Mus musculus, BaF3, 72 h; remark: listed apart in the source

Angiopoietin-1 receptor (Homo sapiens), sequence (Q02763 whole entry): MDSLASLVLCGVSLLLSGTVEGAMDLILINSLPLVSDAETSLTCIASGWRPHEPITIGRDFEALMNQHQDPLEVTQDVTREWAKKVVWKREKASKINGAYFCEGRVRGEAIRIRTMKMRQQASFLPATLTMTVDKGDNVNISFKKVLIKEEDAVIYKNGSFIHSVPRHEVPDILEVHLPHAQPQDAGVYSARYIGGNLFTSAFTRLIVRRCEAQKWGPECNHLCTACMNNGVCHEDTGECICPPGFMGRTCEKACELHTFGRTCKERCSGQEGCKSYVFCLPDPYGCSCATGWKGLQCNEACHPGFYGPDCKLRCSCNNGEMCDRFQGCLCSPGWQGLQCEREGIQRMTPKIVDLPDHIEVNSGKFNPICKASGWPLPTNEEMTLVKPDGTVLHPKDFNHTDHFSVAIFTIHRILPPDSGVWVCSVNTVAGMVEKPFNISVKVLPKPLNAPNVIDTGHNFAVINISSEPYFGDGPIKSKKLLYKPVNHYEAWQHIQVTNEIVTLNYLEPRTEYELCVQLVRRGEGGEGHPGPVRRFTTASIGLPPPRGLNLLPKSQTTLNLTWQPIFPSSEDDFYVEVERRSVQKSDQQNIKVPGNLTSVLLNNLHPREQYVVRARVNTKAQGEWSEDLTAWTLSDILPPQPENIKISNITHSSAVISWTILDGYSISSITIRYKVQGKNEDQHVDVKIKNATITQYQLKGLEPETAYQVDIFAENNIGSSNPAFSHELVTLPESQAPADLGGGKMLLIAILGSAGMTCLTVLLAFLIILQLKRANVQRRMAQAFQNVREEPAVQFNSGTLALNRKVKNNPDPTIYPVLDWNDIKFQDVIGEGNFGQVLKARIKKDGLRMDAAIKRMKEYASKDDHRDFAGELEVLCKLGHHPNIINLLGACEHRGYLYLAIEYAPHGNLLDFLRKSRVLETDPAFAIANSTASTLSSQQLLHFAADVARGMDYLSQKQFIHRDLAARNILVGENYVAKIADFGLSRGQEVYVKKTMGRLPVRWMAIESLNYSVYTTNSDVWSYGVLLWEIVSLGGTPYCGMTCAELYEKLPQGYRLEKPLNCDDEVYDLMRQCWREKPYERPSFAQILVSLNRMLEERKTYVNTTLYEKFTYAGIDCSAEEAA
Epithelial discoidin domain-containing receptor 1 (Homo sapiens), sequence (Q08345 whole entry, the tested form may be a part): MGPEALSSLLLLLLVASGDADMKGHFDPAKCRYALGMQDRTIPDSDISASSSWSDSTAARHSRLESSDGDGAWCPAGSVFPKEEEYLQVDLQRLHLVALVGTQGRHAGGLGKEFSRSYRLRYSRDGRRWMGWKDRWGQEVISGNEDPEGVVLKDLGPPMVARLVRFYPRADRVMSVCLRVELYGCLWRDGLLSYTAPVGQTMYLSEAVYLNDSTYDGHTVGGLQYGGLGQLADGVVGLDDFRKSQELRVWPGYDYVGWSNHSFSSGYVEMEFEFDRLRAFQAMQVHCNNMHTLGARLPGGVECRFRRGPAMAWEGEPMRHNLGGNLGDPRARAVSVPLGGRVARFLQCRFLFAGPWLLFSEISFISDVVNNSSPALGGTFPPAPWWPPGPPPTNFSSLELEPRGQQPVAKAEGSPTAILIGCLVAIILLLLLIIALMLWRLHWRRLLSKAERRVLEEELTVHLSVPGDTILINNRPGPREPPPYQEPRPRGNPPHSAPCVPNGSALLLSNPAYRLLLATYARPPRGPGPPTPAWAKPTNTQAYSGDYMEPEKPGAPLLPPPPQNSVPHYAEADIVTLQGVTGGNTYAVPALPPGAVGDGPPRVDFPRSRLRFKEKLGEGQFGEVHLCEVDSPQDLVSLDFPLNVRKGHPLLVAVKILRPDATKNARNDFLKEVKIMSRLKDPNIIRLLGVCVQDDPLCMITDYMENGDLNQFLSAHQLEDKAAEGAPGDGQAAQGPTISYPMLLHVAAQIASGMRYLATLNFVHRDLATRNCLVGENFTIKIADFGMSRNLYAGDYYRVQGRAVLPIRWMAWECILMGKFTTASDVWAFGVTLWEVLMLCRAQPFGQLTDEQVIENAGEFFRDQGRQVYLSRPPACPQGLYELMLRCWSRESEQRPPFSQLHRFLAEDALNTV
Mast/stem cell growth factor receptor Kit (Homo sapiens), sequence (P10721 whole entry): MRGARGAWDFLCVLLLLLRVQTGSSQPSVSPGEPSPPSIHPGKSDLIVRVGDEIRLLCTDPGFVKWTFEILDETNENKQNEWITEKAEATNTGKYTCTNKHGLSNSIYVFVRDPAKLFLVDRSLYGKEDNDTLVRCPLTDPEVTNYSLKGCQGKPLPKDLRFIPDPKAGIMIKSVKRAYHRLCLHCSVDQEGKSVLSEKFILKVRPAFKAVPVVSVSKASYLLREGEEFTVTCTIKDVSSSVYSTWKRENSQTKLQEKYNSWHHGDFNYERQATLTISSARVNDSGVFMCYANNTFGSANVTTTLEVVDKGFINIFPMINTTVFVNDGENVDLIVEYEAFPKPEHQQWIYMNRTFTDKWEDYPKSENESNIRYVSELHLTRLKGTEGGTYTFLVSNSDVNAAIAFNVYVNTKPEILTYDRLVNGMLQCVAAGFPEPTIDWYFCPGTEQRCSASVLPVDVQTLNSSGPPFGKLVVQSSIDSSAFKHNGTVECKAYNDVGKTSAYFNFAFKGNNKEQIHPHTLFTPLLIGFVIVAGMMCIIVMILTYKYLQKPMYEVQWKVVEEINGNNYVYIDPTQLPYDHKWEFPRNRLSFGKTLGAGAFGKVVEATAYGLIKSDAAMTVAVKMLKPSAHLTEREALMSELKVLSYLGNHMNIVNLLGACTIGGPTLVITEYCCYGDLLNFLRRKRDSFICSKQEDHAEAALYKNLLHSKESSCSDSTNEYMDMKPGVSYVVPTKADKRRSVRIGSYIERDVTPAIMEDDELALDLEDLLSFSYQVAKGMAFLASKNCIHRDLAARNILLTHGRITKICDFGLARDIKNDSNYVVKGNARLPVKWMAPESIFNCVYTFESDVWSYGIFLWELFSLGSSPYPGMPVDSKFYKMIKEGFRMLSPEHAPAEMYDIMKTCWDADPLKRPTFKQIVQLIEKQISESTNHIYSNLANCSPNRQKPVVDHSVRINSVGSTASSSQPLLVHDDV
Cytochrome P450 2E1, sequence (P05181 whole entry): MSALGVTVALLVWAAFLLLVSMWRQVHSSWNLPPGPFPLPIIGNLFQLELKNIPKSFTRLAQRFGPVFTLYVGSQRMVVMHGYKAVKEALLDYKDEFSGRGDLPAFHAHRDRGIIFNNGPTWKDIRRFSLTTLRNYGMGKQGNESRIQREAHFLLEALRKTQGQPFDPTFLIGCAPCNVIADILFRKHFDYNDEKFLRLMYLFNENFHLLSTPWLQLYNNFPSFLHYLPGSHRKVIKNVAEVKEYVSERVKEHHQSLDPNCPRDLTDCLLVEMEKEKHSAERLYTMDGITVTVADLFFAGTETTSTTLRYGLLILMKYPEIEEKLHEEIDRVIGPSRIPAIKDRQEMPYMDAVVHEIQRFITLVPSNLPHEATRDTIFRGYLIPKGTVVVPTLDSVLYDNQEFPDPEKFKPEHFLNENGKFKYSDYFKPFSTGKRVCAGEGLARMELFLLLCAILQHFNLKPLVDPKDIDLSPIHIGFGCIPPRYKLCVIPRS
Cytochrome P450 2C9, sequence (P11712 whole entry): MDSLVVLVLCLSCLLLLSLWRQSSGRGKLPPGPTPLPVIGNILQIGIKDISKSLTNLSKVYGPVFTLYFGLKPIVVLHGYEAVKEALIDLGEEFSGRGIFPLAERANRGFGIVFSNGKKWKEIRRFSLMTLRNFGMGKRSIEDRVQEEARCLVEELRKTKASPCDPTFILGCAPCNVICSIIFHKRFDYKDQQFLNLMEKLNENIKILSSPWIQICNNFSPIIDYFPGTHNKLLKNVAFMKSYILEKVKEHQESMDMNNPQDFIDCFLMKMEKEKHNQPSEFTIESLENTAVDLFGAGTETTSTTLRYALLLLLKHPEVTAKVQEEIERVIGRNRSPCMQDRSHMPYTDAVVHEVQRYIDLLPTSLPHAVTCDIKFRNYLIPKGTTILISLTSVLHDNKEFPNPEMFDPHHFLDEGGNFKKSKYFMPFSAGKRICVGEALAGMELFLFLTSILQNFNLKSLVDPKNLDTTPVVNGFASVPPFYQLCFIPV
Serine/threonine-protein kinase B-raf (Homo sapiens), sequence (P15056 whole entry, the tested form may be a part): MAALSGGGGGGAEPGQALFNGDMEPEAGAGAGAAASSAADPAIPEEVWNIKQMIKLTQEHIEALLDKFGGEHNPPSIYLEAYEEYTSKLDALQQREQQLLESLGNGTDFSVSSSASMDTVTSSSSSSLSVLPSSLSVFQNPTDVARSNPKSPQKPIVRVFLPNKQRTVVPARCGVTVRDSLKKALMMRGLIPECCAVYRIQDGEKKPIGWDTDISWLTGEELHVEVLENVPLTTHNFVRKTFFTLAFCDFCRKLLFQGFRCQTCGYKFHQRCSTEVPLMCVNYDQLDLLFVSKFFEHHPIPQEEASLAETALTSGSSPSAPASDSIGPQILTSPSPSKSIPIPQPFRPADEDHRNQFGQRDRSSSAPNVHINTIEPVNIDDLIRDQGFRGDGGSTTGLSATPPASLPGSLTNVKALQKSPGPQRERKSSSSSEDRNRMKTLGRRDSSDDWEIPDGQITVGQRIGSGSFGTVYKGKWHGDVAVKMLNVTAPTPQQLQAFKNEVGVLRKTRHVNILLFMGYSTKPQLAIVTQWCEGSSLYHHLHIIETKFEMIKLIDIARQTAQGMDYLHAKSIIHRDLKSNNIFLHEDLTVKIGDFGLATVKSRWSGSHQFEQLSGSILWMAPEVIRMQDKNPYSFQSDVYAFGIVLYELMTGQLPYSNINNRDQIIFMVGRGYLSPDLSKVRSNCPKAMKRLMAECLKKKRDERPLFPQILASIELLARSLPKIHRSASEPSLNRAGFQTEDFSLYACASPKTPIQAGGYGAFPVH

For `Cc1ccc(C(=O)Nc2ccc(CN3CCN(C)CC3)c(C(F)(F)F)c2)cc1C#Cc1cnc2[nH]ncc2c1` [OLVEREMBATINIB], the Activity (BaF3 [1]) was “Active”, the Activity (BaF3 [2]) was “Active” and the TGI (BaF3 [3]) was “Active”. The Activity (Mus musculus) was < 5%, the Activity (K562) was “Active” and the concentration at 12 h [4] was 270 nM. For the same compound, the Tmax [5] was 4 h, the clearance [6] was 28.3 mL/min/kg and the MRT [7] was 6.7 h. It also gave an AUC(0-t) [8] of 2740 ng·h/mL, a Papp A→B [9] of 0.32 ×10⁻⁶ cm/s and a pIC50 (Cytochrome P450 2C9) of 6.96. For the same compound, the pIC50 (Cytochrome P450 2C19) was 6.00, the “inhibition (INH)” value (Cytochrome P450 2E1) was “Not Active” and the “inhibition (INH)” value (Cytochrome P450 2D6) was “Not Active”. The pIC50 (MOLT-4) was 7.58, the pIC50 [10] was 8.60 and the pIC50 [11] was 8.59. For the same compound, the pIC50 [12] was 8.40, the pIC50 [13] was 7.96 and the Activity [14] was “inactive”. For the same compound, the Activity [15] was “inactive”, the Activity [16] was “inactive” and the Activity [17] was “inactive”. For the same compound, the Activity [18] was “inactive”, the Activity [19] was “inactive” and the pKd [20] was 9.64. For the same compound, the pKd [21] was 9.74, the pKd [22] was 9.15 and the pKd [23] was 9.47. It also gave a pIC50 [24] of 9.54, a pIC50 [25] of 9.46 and a half-life at 1 µM [26] of 0.933 h. For the same compound, the microsomal CLint at 1 µM [27] was 36.4 µL/min/mg, the pIC50 (cells [28]) was 8.22 and the pIC50 (cells [29]) was 8.22.
